Results on 10 compounds are retold here after ChEMBL document CHEMBL1132190, “Synthesis of 1-substituted 3-(chloromethyl)-6-aminoindoline (6-amino-seco-CI) DNA minor groove alkylating agents and structure-activity relationships for their cytotoxicity” (J Med Chem, 1999).

The structures appear in SMILES notation. Values after ≈ are worked out from the molar mass of the structure shown.

One data set relates to CHO-AA8. The data set is described as follows: Cytotoxicity in chinese hamster ovary tumor cell line-AA8, by growth inhibition assay. It counts as functional, cell-based. The conditions noted are these: Cricetulus griseus. A digest of the protocol:
(§1)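 Log-phase monolayers in α-MEM with 5% FBS, no antibiotics; seeded at 200 (AA8), 300 (UV4) or 50 (EMT6) cells/well. After 24 h, exposed to drug (DMSO stock, final DMSO <1%, medium pH 7.4) for 4 h at 37 °C, 5% CO₂, aerobic. Washed, then regrown 4 days. Methylene blue staining read cell density. IC50 = 50% growth inhibition versus same-plate controls.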

A further data set deals with SK-OV-3. The data set is described as follows: Cytotoxicity in human ovarian tumor cell line-SKOV3, by growth inhibition assay. It counts as functional, cell-based. A digest of the protocol:
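SKOV3 log-phase monolayers in α-MEM with 5% FBS, no antibiotics; 600 cells/well. After 24 h, 4 h aerobic drug exposure at 37 °C, 5% CO₂ (DMSO stock, final DMSO <1%, medium pH 7.4). Washed, then regrown 5 days. Methylene blue staining gave cell density. IC50 = 50% growth inhibition versus controls on the same plate.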

For a further data set, the system named is UV4. The data set is described as follows: Cytotoxicity in chinese hamster ovary tumor cell line -UV4 (repair deffective ERCC-1 mutant), by growth inhibition assay. In kind it is functional, cell-based. The note with it: Cricetulus griseus. Summed up: as §1
For a further data set, the system named is EMT6. The data set can be described thus: Cytotoxicity in murine mammary carcinoma tumor cell line-EMT6, by growth inhibition assay. In kind it is functional, cell-based. The conditions noted are these: Mus musculus. A digest of the protocol: as §1
Data set [1] is described as follows: Solubility in 0.1 M phosphate buffer (pH 7.0) at room temperature. In kind it is physicochemical. The conditions noted are these: read-out: S. A digest of the protocol: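 Solid suspended in 0.1 M phosphate buffer pH 7.0, sonicated 5 min at room temperature, centrifuged 5 min. Supernatant assayed by HPLC against a standard curve of known concentrations in acetonitrile. Three determinations, averaged.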

As usually defined, the IC50 is the concentration that inhibits the measured activity by half. A lower IC50 goes with greater potency. In the case of `COc1ccc2[nH]c(S(=O)(=O)N3CC(CCl)c4ccc(N)cc43)cc2c1` (stereo not given), the IC50 with CHO-AA8 was found to be 8200 nM; in the data set with SK-OV-3 it was 2700 nM; in the data set on UV4 it was 4300 nM; in the data set with EMT6 it was 4900 nM.
With `COc1cc2cc(C(=O)N3CC(CCl)c4ccc(N)cc43)[nH]c2cc1OCCN(C)C` (stereo not given), the IC50 in the data set on CHO-AA8 came out at 220 nM; with SK-OV-3 it was 150 nM; with UV4 it was 39 nM; in the data set on EMT6, 110 nM. Further, the solubility in data set [1] was above 1200 µM.
Consider `Nc1ccc2c(c1)N(C(=O)c1cc3cc(NC(=O)c4cc5ccccc5o4)ccc3[nH]1)CC2CCl` (stereo not given), for which the IC50 in the data set with CHO-AA8 was found to be 160 nM; in the data set with SK-OV-3 it was 600 nM; with UV4, 87 nM; in the data set on EMT6 it was 190 nM.
For `CCCC(=O)Nc1cc(/C=C/C(=O)N2CC(CCl)c3ccc(N)cc32)n(C)c1` (stereo not given), in that order: 2100 nM, 1900 nM, 310 nM and 910 nM.
For `COc1cc2cc(C(=O)N3CC(CCl)c4ccc(N)cc43)[nH]c2c(OC)c1OC` (stereo not given), the IC50 in the data set with CHO-AA8 came out at 350 nM; in the data set on SK-OV-3, 630 nM; in the data set on UV4 it was 55 nM; with EMT6, 270 nM. For the same compound, the solubility in data set [1] came to 32 µM (≈ 13.3 µg/mL).
Take `COc1ccc2oc(S(=O)(=O)N3CC(CCl)c4ccc(N)cc43)cc2c1` (stereo not given): the IC50 came to 6600 nM with CHO-AA8, 4400 nM in the data set on SK-OV-3, 2800 nM with UV4 and 2600 nM in the data set on EMT6.
In the same order, the values of `COc1ccc2oc(C(=O)N3CC(CCl)c4ccc(N)cc43)cc2c1` (stereo not given) are 880 nM, 1100 nM, 120 nM and 640 nM.
For `CN(C)CCOc1ccc2[nH]c(C(=O)N3CC(CCl)c4ccc(N)cc43)cc2c1` (stereo not given), the IC50 in the data set on CHO-AA8 worked out at 160 nM; with SK-OV-3 it was 260 nM; in the data set on UV4, 44 nM; in the data set with EMT6 it was 120 nM. Further, in data set [1], the solubility came out at 700 µM (≈ 289 µg/mL).
In the case of `COc1ccc2[nH]c(C(=O)N3CC(CCl)c4ccc(N)cc43)cc2c1` (stereo not given), the IC50 in the data set with CHO-AA8 was 310 nM; with SK-OV-3, 670 nM; in the data set with UV4 it was 47 nM; in the data set with EMT6 it was 230 nM. Besides, in data set [1], the solubility amounted to 23 µM (≈ 8.18 µg/mL).
Regarding `COc1cc(OCCN(C)C)c2[nH]c(C(=O)N3CC(CCl)c4ccc(N)cc43)cc2c1` (stereo not given), the IC50 in the data set with CHO-AA8 was found to be 140 nM; in the data set on SK-OV-3, 160 nM; in the data set with UV4 it was 29 nM; with EMT6 it was 90 nM. For the same compound, the solubility in data set [1] was 47 µM (≈ 20.8 µg/mL).
